In the library only some 2.1% were active in any assay of this set; here they are far more common.
PDI turbidity – PDI (human) enzyme inhibition; inhibition, % at 10 µM; PDI insulin aggregation turbidity, A650, 90 min; 350,000 tested, 0.052% active;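 active means mean inhibition across replicates of 30% or more, whatever share of single replicates reach that level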
FN deposition inh – fibronectin deposition inhibition. AH1F fibroblasts, Alexa488-fibronectin deposition fluorescence, overnight. inhibition, % at 12.6 µM. 350,000 tested, 0.086% active. AID 743247;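 active means mean inhibition across replicates of 30% or more, regardless of how many single replicates reach that level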
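Schedule: 1 h cell adhesion before compound, then overnight fibronectin incubation; test system: AH1F fibroblast monolayer depositing Alexa488-labelled fibronectin into matrix; quantity: 10000 AH1F cells per well; probe or stimulus: fluorescent fibronectin at 24 nM final; signal: fluorescence, ex 485 nm, em 525 nm; evaluation: percent inhibition as loss of matrix-bound fibronectin fluorescence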
MLL AF4-AF9 inh – blocks AF4 peptide binding to human AF9. P42568. AlphaScreen, biotin-AF4 peptide binding to FLAG-AF9. inhibition, % at 10 µM. 350,000 tested, 0.47% active;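 active means every replicate reaching a set inhibition limit, whatever the replicate mean, cut at about 25% in these data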
Target sequence (P42568 whole entry, looked up): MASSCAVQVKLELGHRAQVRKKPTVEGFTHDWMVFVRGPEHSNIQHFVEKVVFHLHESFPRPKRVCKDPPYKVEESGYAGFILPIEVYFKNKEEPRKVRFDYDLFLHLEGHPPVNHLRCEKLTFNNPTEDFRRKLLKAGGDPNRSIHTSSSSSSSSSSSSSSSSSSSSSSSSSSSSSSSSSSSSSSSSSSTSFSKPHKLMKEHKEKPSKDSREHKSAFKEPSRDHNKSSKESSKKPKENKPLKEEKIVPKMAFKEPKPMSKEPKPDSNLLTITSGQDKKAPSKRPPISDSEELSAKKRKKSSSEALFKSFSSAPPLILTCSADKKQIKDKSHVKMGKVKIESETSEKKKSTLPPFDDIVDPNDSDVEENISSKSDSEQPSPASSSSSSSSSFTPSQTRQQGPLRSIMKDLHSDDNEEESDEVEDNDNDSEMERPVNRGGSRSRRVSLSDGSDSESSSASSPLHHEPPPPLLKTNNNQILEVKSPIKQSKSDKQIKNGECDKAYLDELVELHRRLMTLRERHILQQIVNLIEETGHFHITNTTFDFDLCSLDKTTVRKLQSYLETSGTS
FGF22 binding – shifts melting point of recombinant human FGF22. Q9HCT0. recombinant FGF22 thermal shift, SYPRO orange fluorescence; percent of sucrose octasulfate shift, DMSO zero. activity (Tm shift, normalised), % at 9.99 µM. 340,000 tested, 1.5% active;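 active means mean Tm shift, scaled 0 neutral to 100 positive control, at about 1.3% or above, every replicate too, limit read from the data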
Target sequence (Q9HCT0 whole entry, looked up): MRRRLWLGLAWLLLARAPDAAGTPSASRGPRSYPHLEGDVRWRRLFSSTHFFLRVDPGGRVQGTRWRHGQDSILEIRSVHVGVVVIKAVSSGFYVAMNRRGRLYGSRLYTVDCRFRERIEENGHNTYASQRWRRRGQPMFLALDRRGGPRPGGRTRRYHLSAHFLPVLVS
ERp5 inh – inhibitors of human ERp5; Q15084; ERp5 insulin aggregation, absorbance 650 nm, 90 min; inhibition, % at 9.99 µM; 350,000 tested, 0.05% active;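 active means mean replicate inhibition above about 25%, with every replicate also reaching it, limit read from the data, passing the limit was not always enough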
ARNT TACC3 PPI – disrupts binding between human ARNT and TACC3; Q9Y6A5; AlphaScreen His-ARNT PAS-B/GST-TACC3 binding, luminescence; TACC3 fragment carries E629A point mutation; inhibition, % at 9.99 µM; 390,000 tested, 0.66% active; AID 623870;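 active means mean inhibition of replicates at least 50% and at least half of replicates each reaching 50%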
Each line names hits and unclear results; the compound was inactive in the other large screens.

CO[C@@H]1CN(C)C(=O)c2ccc(NC(=O)C3CCOCC3)cc2OC[C@@H](C)N(C(C)=O)C[C@H]1C	none (no result: PDI turbidity)
COc1ccc(CNC(=O)COc2ccc(S(=O)(=O)N3CCOCC3)cc2)cc1	none
C[C@H]1CN([C@@H](C)CO)S(=O)(=O)c2ccc(/C=C/c3ccccc3)cc2O[C@@H]1CN(C)C(=O)NC1CCCC1	none (no result: PDI turbidity)
Nc1[nH]ncc1-c1ccccc1	FGF22 binding 44
COc1ccc2c3c(n(C)c2c1)[C@@H](CO)N(C(C)=O)CC31CCN(C(=O)Nc2ccc(F)cc2)CC1	none (no result: PDI turbidity, FN deposition inh, ERp5 inh, ARNT TACC3 PPI)
O=C(Nc1ccccc1)Nc1cc(Cl)cc(Cl)c1	none (no result: FN deposition inh, MLL AF4-AF9 inh, FGF22 binding, ERp5 inh)
CC(=O)N(C)C[C@H]1Oc2cc(-c3ccccc3F)ccc2S(=O)(=O)N([C@@H](C)CO)C[C@H]1C	none (no result: PDI turbidity)
O=C(/C=C/c1cccs1)N1CCC2(CC1)Oc1ccc(Cl)cc1C(=O)C21CC(c2ccccc2)=NO1 (stereo not given)	ARNT TACC3 PPI 24 (no result: MLL AF4-AF9 inh)
Cc1nc(Oc2ccccc2)c2ccccc2n1	none (no result: MLL AF4-AF9 inh, FGF22 binding, ERp5 inh)
CN1CCN(C(c2cccnc2)c2ccc3cccnc3c2O)CC1 (stereo not given)	ARNT TACC3 PPI 68 (no result: FN deposition inh, MLL AF4-AF9 inh, FGF22 binding, ERp5 inh)
CCOC(=O)c1cc(C#N)c(SCC(=O)Nc2ccc(C(C)=O)cc2)[nH]c1=O	FGF22 binding 1.4 (no result: ARNT TACC3 PPI)
NS(=O)(=O)c1ccc(NC(=O)COC(=O)c2cnccn2)cc1	FGF22 binding 43
COc1ccc(CNc2ncnc3cc(Cl)ccc23)cc1OC	FGF22 binding 43.3
O=C(Nc1ccc([N+](=O)[O-])cc1)c1ccccc1F	none
COc1ccc(N=C2NC(=O)/C(=C\C=C\c3ccccc3)S2)cc1	FGF22 binding 44
COc1ccc(C(=O)NNC(=S)NC(=O)/C=C/c2cccs2)cc1	FGF22 binding 43.0
COc1ccc(-c2ccc(SCC(=O)Nc3cccc(C(C)=O)c3)nn2)cc1OC	FGF22 binding 43.0
C[C@H]1CCCCO[C@@H](CN(C)S(=O)(=O)c2ccc(F)cc2)[C@@H](C)CN([C@@H](C)CO)C(=O)c2cc(NC(=O)Nc3cccc4ccccc34)ccc2O1	none (no result: PDI turbidity, ARNT TACC3 PPI)
CC(=O)c1ccc(N(C(=O)c2ccco2)C(C(=O)NC2CCCC2)c2ccc(N3CCOCC3)cc2)cc1 (stereo not given)	FGF22 binding 43.7 (no result: ARNT TACC3 PPI)
Clc1ccc2nc3c4ccccc4cnn3c2c1	FGF22 binding 42.9
COc1ccccc1CNc1nc(=S)[nH]c2cc(OC)c(OC)cc12	ARNT TACC3 PPI 53.5
O=S(=O)(c1ccc(N2CCCC2)nc1)N1CCCC1	none
CCN1C/C(=C/c2ccc(OC)c(O)c2)C(=O)/C(=C/c2ccc(OC)c(O)c2)C1	none (no result: FN deposition inh)
Cc1ccc([C@H]2C[C@H](n3cc(COC(=O)c4ccccc4)nn3)[C@@H](O)CN2C(=O)c2cccs2)cc1	none (no result: ARNT TACC3 PPI)
CC(=O)N1C(=O)N(C)C2C1N(C(C)=O)C(=O)N2C (stereo not given)	none (no result: FN deposition inh, MLL AF4-AF9 inh, FGF22 binding, ERp5 inh)
CCOC(=O)NNS(=O)(=O)c1cc(Br)ccc1Br	FGF22 binding 43
Cc1noc(C)c1NC(=O)N[C@@H]1C=C[C@@H](CC(=O)NCc2ccc(Cl)c(Cl)c2)O[C@@H]1CO	none (no result: PDI turbidity)
COC(=O)Cc1nnn2c1[C@H](C)[C@@H](OC)c1cccc(Cl)c1-2	FGF22 binding 82 (no result: PDI turbidity, ARNT TACC3 PPI)
CN(Cc1nc(-c2cnccn2)no1)C1CC(C)(C)NC(C)(C)C1	FGF22 binding 43
O=c1nc(Oc2ccccc2)nc2ncccn12	FGF22 binding 43.4 (no result: ARNT TACC3 PPI)
COCC(=O)N1[C@H](C#N)[C@@H](c2ccccc2-c2cccc(F)c2)[C@H]1CO	none (no result: PDI turbidity, ARNT TACC3 PPI)
C[C@H](CO)N1C[C@H](C)[C@H](CN(C)S(=O)(=O)c2cccs2)Oc2c(NC(=O)c3ccncc3)cccc2C1=O	ARNT TACC3 PPI active (no result: PDI turbidity, FN deposition inh)
CCCCNC(=O)C1(C)CCCCN1C(=O)c1ccc(C)c(F)c1 (stereo not given)	none (no result: ARNT TACC3 PPI)
CCCCOC(=O)C1=C(C)N(C)C(=O)NC1c1cc2c(cc1Br)OCO2 (stereo not given)	none (no result: ARNT TACC3 PPI)
CC(C)NC(=O)N[C@@H]1CC[C@H](CC(=O)NCc2ccc(Oc3ccccc3)cc2)O[C@@H]1CO	none (no result: PDI turbidity)
COc1ccc(CN(C)C[C@H]2OCCCC[C@@H](C)Oc3ccc(NC(=O)NC4CCCCC4)cc3C(=O)N([C@@H](C)CO)C[C@H]2C)cc1	none (no result: PDI turbidity)
CC1(C)Cc2c(C#N)c(SCC(=O)c3ccccc3)nc(N3CCOCC3)c2CS1	FN deposition inh 48 (no result: MLL AF4-AF9 inh, FGF22 binding, ERp5 inh, ARNT TACC3 PPI)
COc1ccccc1NCC(=O)N/N=C/c1c(O)ccc2ccccc12	none
CCC(=O)N1C[C@@H](O)COC[C@@H]2O[C@H](CC(=O)NCC3CCCCC3)CC[C@H]21	none (no result: PDI turbidity)
COc1cc(/C=C/C(=O)Nc2cccc(S(=O)(=O)N3CCOCC3)c2)ccc1OCC#N	FGF22 binding 4.1
COc1cccc(C#Cc2cnc3c(c2)C(=O)N([C@@H](C)CO)C[C@@H](C)[C@H](CN(C)C(C)=O)O3)c1	none (no result: PDI turbidity)
FC(F)Sc1ccc(NC(=S)NC(c2ccccc2)c2ccccc2)cc1	none
CC(C)N1CCN(Cc2ccncc2)CC1CCO (stereo not given)	none
CCCOCc1ccc(O)c2ncccc12	none
COc1cccc(/C=N/NC(=O)C(=O)NCc2ccco2)c1O	ARNT TACC3 PPI 60 (no result: FN deposition inh, MLL AF4-AF9 inh, FGF22 binding, ERp5 inh)
C/C(=N/NC(=O)c1sc(NS(=O)(=O)c2ccc(C)cc2)nc1C)c1sc(N)nc1C	FGF22 binding 43
CO[C@@H]1CN(C)C(=O)c2cc(NC(=O)Nc3cc(Cl)cc(Cl)c3)ccc2OC[C@H](C)NC[C@@H]1C	none (no result: PDI turbidity, MLL AF4-AF9 inh, FGF22 binding, ERp5 inh, ARNT TACC3 PPI)
COc1ccc(NC(=O)N2CCN(S(C)(=O)=O)CC2)cc1	FGF22 binding 43.0
COc1cc(C(=O)c2ccccc2Cl)c([N+](=O)[O-])cc1OC	FGF22 binding 44
O=C(Nc1ccccn1)C(=O)Nc1ccccn1	none
CC(C)(C)c1[nH]nc2c1C(c1ccsc1)C(C#N)=C(N)O2 (stereo not given)	FGF22 binding 43 (no result: ARNT TACC3 PPI)
c1ccc(CSc2ccc(-c3ccccn3)nn2)cc1	ARNT TACC3 PPI 65.0
CCNC(=O)Nc1ccc2c(c1)C(=O)N(C)[C@H]1CC[C@H](CC(=O)Nc3ccccc3)O[C@@H]1CO2	none (no result: PDI turbidity)
CO/N=C\CC(=O)Nc1ccc(Cl)cc1Cl	FGF22 binding 43
COc1ccc(OC)c(NC(=O)COC(=O)C2CCCCC2)c1	FGF22 binding 44
C[C@@H]1CN([C@@H](C)CO)S(=O)(=O)c2ccc(-c3cccc(F)c3)cc2O[C@@H]1CN(C)CC1CC1	none (no result: PDI turbidity)
CCOC(=O)c1c(C)[nH]c(C(=O)N/N=C/c2cc([N+](=O)[O-])ccc2O)c1C	ARNT TACC3 PPI 71.8
CCOC(=O)C1=C(C)N(C)C(=O)NC1c1cc2c(cc1[N+](=O)[O-])OCO2 (stereo not given)	FGF22 binding 44
